Laboratory results from ChEMBL document CHEMBL1154063, “Facile synthesis and in vitro properties of 1-alkyl- and 1-alkyl-N-propargyl-1,2,3,4-tetrahydroisoquinoline derivatives on PC12 cells” (Eur J Med Chem, 2009).

Legend:
PC-12 [1] = experiment: Induction of apoptosis in rat PC12 cells assessed as length of migrated cell nucleus at 1 mM after 3 hrs by comet assay; type: toxicity, cell-based; conditions: pc-12, 3 h, 1000 µM
How it was run: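 PC12 cells (5×10^5/well in PBS(-)) exposed to 1.0 mM final compound for 3 h at 37 °C. Cells embedded in low-melt agarose, lysed 1 h at 4 °C, then alkaline unwinding 30 min. Electrophoresed at 15 V for 30 min and stained with SYBR Green. 200 cells scored per sample under fluorescence at ×200. Whole comet length measured with an ocular micrometer.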

PC-12 [2] = experiment: Cytotoxicity against rat PC12 cells assessed as effect on cell viability at 0.01 mM after 48 hrs by tetrazolium/formazan assay; type: cell-based; conditions: pc-12, 48 h, 10 µM
How it was run: (§1)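 PC12 cells in log growth, seeded at 3×10^5 cells/mL in serum-containing DMEM. After 24 h, medium replaced with the derivative diluted in serum-free DMEM. After 48 h exposure, CCK-8 (WST tetrazolium) added for 4 h at 37 °C. A490 read and viability expressed as % of untreated control. Means ± S.E., n = 3-6. Dunnett test after ANOVA.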

PC-12 [3] = experiment: Cytotoxicity against rat PC12 cells assessed as effect on cell viability at 0.05 to 1 mM after 48 hrs by tetrazolium/formazan assay; type: cell-based; conditions: pc-12, 48 h, 1000 µM; how it was run: as §1
PC-12 [4] = experiment: Cytotoxicity against rat PC12 cells assessed as effect on cell viability at 0.5 mM after 48 hrs by tetrazolium/formazan assay; conditions: pc-12, 48 h, 500 µM
PC-12 [5] = experiment: Cytotoxicity against rat PC12 cells assessed as effect on cell viability at 1 mM after 48 hrs by tetrazolium/formazan assay; conditions: pc-12, 48 h, 1000 µM
[6] = biological target: T1, Amine oxidase [flavin-containing] B (Homo sapiens, UniProt P27338); experiment: Inhibition of MAOB at 100 nM after 60 mins using benylamine as substrate relative to control; design: scale not given: the % may be the effect or the level left; conditions: 1 h
T1 sequence (P27338 whole entry): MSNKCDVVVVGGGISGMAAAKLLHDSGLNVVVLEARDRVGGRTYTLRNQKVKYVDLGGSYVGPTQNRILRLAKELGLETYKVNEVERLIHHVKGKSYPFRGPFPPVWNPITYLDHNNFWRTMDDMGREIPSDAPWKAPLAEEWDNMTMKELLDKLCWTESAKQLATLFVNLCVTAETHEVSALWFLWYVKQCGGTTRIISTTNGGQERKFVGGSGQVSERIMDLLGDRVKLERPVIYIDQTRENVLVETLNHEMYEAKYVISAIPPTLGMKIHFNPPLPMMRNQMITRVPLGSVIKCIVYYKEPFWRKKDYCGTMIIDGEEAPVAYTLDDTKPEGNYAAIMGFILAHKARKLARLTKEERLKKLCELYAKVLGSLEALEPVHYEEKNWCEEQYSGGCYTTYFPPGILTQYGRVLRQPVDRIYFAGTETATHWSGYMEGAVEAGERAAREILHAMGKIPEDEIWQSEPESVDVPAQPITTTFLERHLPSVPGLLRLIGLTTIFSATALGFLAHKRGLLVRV

[7] = biological target: T1, Amine oxidase [flavin-containing] B; experiment: Inhibition of MAOB at 100 nM after 60 mins using tyramine as substrate relative to control; design: scale not given: the % may be the effect or the level left; conditions: 1 h
[8] = biological target: T2, Amine oxidase [flavin-containing] A (Homo sapiens, UniProt P21397); experiment: Inhibition of MAOA at 100 nM after 60 mins using tyramine as substrate relative to control; design: scale not given: the % may be the effect or the level left; conditions: 1 h
T2 sequence (P21397 whole entry): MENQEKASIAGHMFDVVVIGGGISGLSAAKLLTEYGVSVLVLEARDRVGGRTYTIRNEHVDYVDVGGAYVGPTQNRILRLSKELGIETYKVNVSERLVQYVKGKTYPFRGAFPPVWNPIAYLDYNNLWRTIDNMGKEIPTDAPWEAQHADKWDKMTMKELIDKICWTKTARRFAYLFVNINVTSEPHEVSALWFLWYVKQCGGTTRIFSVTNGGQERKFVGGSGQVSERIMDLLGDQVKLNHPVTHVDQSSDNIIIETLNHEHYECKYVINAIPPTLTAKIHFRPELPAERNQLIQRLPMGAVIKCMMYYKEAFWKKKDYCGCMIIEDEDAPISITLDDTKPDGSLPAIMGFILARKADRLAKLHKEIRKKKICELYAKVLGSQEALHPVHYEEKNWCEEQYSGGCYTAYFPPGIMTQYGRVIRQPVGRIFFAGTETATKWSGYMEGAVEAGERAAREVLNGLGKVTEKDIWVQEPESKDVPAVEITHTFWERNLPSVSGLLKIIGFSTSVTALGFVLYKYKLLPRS
How it was run: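 MAO-A enzyme (10 µg/mL) incubated with 0.5 mM tyramine and 100 nM compound for 60 min at 37 °C. H2O2 formed was detected with a peroxidase-coupled fluorogenic kit (ex 530/em 590 nm). Activity expressed as % of vehicle control. Means ± S.E., n = 8.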

SMILES	Activity (PC-12 [2])	Activity (PC-12 [4])	Activity (PC-12 [5])	other results
c1ccc2c(c1)CCNC2C1CCCCC1 (stereo unspecified)	Non-toxic	Toxic	–	Activity (PC-12 [1]): 120 um; Activity (PC-12 [3]): Toxic
CCCCCC1NCCc2ccccc21 (stereo unspecified)	–	Toxic	Toxic	–
CCCCCCC1NCCc2ccccc21 (stereo unspecified)	Non-toxic	Toxic	Toxic	Activity (PC-12 [1]): 150 um; Activity (PC-12 [3]): Toxic
CCCCC1NCCc2ccccc21 (stereo unspecified)	–	Toxic	Toxic	–
c1ccc2c(c1)CCNC2C1CCCC1 (stereo unspecified)	Non-toxic	Toxic	–	–
C#CCN1CCc2ccccc2C1C (stereo unspecified)	–	–	–	Activity at 0.1 µM [6]: 99.4%; Activity at 0.1 µM [7]: 101%; Activity at 0.1 µM [8]: 97.5%
C#CCN1CCc2ccccc2C1C1CC1 (stereo unspecified)	–	–	–	Activity at 0.1 µM [6]: 97.5%; Activity at 0.1 µM [7]: 98.4%; Activity at 0.1 µM [8]: 96.2%
c1ccc2c(c1)CCNC2C1CC1 (stereo unspecified)	Non-toxic	Toxic	–	–
C[n+]1ccc(-c2ccccc2)cc1.[Cl-]	–	–	–	Activity (PC-12 [1]): 60 um
CCC1NCCc2ccccc21 (stereo unspecified)	–	Toxic	Toxic	–
CCCC1NCCc2ccccc21 (stereo unspecified)	–	Toxic	Toxic	–
c1ccc2c(c1)CCNC2C1CCC1 (stereo unspecified)	Non-toxic	Toxic	–	–
C#CCN(C)[C@H](C)Cc1ccccc1 [SELEGILINE]	–	–	–	Activity at 0.1 µM [8]: 94.2%
